Experimental data taken from ChEMBL document CHEMBL4007505 (J Med Chem, 2017).
Activity calls are given as the source filed them. No cut-off for these calls is given here.

Tests used:
[1] = biological target: T1, 5-hydroxytryptamine receptor 2C (Homo sapiens, UniProt P28335); experiment: Displacement of [3H]Mesulergine from human 5-HT2C receptor
T1 sequence (P28335 whole entry): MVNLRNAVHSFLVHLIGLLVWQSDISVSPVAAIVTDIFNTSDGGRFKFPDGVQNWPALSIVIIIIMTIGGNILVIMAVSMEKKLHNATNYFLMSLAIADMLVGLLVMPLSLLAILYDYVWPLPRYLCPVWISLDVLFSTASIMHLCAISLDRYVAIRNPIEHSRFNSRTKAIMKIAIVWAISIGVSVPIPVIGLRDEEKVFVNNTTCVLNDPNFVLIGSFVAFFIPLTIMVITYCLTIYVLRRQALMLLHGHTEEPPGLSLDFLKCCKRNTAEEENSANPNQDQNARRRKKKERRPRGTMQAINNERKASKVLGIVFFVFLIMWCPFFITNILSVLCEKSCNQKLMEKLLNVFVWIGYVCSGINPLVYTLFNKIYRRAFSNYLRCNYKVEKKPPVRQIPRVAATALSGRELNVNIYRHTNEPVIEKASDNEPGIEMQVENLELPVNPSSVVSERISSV

[2] = biological target: T2, Sodium-dependent dopamine transporter (Homo sapiens, UniProt Q01959); experiment: Inhibition of recombinant human DAT expressed in HEK293 cell […] as reduction in [3H]-DA uptake incubated for 22 mins by micro beta scintillation counting analysis
T2 sequence (Q01959 whole entry): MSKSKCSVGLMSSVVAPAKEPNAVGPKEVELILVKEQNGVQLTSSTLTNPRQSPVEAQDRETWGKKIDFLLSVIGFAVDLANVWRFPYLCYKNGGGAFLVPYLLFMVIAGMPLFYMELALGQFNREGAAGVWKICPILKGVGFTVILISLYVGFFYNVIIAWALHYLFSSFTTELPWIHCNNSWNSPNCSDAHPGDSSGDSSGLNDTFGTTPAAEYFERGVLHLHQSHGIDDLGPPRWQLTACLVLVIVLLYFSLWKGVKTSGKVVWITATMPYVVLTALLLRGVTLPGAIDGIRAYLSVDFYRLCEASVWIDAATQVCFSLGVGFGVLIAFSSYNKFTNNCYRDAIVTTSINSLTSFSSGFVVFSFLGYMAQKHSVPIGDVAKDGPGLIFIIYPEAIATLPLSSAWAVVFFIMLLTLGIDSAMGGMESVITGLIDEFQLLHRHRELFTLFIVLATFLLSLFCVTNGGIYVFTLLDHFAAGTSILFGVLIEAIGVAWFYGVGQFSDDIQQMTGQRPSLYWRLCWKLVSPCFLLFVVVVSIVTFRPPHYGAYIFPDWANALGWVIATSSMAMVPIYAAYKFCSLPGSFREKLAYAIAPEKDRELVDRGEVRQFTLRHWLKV

[3] = biological target: T2, Sodium-dependent dopamine transporter; experiment: Inhibition of [3H]WIN35,428 binding to recombinant human DAT expressed in HEK293 cell membranes at 10 uM pre-incubated for 10 mins before radioligand addition and measured 90 mins after radioligand addition by micro beta scintillation counting analysis relative to control
[4] = biological target: T3, Sodium-dependent noradrenaline transporter (Homo sapiens, UniProt P23975); experiment: Enhancing of [3H]mazindol binding to recombinant human NET expressed in HEK293 cell membranes preincubated for 10 mins followed by radioligand addition measured after 90 mins by micro beta scintillation counting analysis
T3 sequence (P23975 whole entry): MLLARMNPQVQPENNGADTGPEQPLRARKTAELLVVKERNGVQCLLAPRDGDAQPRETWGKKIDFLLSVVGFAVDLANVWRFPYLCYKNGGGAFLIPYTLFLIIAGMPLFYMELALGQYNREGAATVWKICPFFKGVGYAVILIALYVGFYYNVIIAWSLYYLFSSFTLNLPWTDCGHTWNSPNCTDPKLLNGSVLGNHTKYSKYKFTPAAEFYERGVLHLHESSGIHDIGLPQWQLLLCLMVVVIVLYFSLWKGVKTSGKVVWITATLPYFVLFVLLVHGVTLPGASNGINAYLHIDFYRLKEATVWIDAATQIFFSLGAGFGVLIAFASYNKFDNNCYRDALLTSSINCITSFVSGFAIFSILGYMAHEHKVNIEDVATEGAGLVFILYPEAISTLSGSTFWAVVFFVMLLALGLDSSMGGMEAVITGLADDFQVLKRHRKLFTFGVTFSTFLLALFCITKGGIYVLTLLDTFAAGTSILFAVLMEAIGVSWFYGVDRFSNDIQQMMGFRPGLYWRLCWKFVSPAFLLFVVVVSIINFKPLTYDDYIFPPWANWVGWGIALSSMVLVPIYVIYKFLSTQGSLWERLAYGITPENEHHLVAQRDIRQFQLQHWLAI

[5] = biological target: T3, Sodium-dependent noradrenaline transporter; experiment: Enhancing of [125I]RTI-55 binding to recombinant human NET expressed in HEK293 cell membranes preincubated for 10 mins followed by radioligand addition measured after 90 mins by micro beta scintillation counting analysis; set-up: concentration or dose not given beside the values; conditions: for EC50: read-out: EC50
[6] = biological target: T2, Sodium-dependent dopamine transporter; experiment: Enhancing of [3H]mazindol binding to recombinant human DAT expressed in HEK293 cell membranes preincubated for 10 mins followed by radioligand addition measured after 90 mins by micro beta scintillation counting analysis; set-up: concentration or dose not given beside the values; conditions: for EC50: read-out: EC50
How it was run: (§1)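 Membranes of HEK-293 cells stably expressing hDAT, hNET or hSERT. […] Compound preincubated 10 min at room temperature, then [125I]23 (40-80 pM final) or [3H]26 (1-3 nM for DAT and NET, 10-13 nM for SERT) added. Incubated 90 min at room temperature in the dark, then filtered. EC50 or Ki; mean ± SEM.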

[7] = biological target: T4, Adenosine receptor A3 (Homo sapiens, UniProt P0DMS8); experiment: Displacement of [125I]N6-(4-amino-3-iodobenzyl)adenosine-5'-N-methyluronamide from human A3AR expressed in HEK293T cells pre-incubated for 10 mins before radioligand addition and measured 90 mins after radioligand addition by micro beta scintillation counting analysis relative to control; assay type: cell-based, HEK-293T
T4 sequence (P0DMS8 whole entry): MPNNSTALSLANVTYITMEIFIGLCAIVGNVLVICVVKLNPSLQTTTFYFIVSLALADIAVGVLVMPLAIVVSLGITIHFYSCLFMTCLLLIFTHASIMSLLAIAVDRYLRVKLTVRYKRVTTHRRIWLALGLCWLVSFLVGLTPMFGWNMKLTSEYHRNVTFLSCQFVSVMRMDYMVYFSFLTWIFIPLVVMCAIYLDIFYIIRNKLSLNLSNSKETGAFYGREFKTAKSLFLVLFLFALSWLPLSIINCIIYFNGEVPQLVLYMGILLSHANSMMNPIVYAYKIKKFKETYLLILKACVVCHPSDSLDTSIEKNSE

[8] = biological target: T5, Adenosine receptor A3 (Mus musculus) (UniProt Q61618); experiment: Displacement of [125I]N6-(4-amino-3-iodobenzyl)adenosine-5'-N-methyluronamide from mouse A3AR expressed in HEK293T cells at 10 uM pre-incubated for 10 mins before radioligand addition and measured 90 mins after radioligand addition by micro beta scintillation counting analysis relative to control; assay type: cell-based
T5 sequence (whole entry): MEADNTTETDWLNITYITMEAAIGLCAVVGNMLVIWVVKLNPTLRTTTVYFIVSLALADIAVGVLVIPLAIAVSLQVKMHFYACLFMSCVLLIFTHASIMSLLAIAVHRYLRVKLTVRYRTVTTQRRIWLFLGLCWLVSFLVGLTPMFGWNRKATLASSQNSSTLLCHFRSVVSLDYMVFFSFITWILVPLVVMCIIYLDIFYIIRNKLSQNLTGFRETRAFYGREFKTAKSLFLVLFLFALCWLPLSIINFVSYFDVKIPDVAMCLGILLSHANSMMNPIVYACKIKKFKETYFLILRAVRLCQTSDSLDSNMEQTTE

[9] = biological target: T2, Sodium-dependent dopamine transporter; experiment: Enhancing of [125I]RTI-55 binding to recombinant human DAT expressed in HEK293 cell membranes preincubated for 10 mins followed by radioligand addition measured after 90 mins by micro beta scintillation counting analysis; set-up: concentration or dose not given beside the values; conditions: for EC50: read-out: EC50; how it was run: as §1
[10] = biological target: T2, Sodium-dependent dopamine transporter; experiment: Enhancing of [3H]WIN35,428 binding to recombinant human DAT expressed in HEK293 cell membranes at 10 uM pre-incubated for 10 mins before radioligand addition and measured 90 mins after radioligand addition by micro beta scintillation counting analysis relative to control
[11] = biological target: T3, Sodium-dependent noradrenaline transporter; experiment: Inhibition of recombinant human NET expressed in HEK293 […] assessed as reduction in [3H]-norepinephrine uptake incubated for 22 mins by micro beta scintillation counting analysis
[12] = biological target: T6, Sodium-dependent serotonin transporter (Homo sapiens, UniProt P31645); experiment: Enhancing of [3H]mazindol binding to recombinant human SERT expressed in HEK293 cell membranes preincubated for 10 mins followed by radioligand addition measured after 90 mins by micro beta scintillation counting analysis
[13] = biological target: T6, Sodium-dependent serotonin transporter; experiment: Enhancing of [125I]RTI-55 binding to recombinant human SERT expressed in HEK293 cell membranes preincubated for 10 mins followed by radioligand addition measured after 90 mins by micro beta scintillation counting analysis; conditions: for EC50: read-out: EC50
[14] = biological target: T2, Sodium-dependent dopamine transporter; experiment: Enhancing of [3H]WIN35,428 binding to recombinant human DAT expressed in HEK293 cell membranes pre-incubated for 10 mins before radioligand addition and measured 90 mins after radioligand addition by micro beta scintillation counting analysis relative to control
[15] = biological target: T6, Sodium-dependent serotonin transporter; experiment: Inhibition of recombinant human SERT expressed in HEK293 cell […] as reduction in [3H]5-HT uptake incubated for 22 mins by micro beta scintillation counting analysis
Target sequence in this assay (P31645 whole entry): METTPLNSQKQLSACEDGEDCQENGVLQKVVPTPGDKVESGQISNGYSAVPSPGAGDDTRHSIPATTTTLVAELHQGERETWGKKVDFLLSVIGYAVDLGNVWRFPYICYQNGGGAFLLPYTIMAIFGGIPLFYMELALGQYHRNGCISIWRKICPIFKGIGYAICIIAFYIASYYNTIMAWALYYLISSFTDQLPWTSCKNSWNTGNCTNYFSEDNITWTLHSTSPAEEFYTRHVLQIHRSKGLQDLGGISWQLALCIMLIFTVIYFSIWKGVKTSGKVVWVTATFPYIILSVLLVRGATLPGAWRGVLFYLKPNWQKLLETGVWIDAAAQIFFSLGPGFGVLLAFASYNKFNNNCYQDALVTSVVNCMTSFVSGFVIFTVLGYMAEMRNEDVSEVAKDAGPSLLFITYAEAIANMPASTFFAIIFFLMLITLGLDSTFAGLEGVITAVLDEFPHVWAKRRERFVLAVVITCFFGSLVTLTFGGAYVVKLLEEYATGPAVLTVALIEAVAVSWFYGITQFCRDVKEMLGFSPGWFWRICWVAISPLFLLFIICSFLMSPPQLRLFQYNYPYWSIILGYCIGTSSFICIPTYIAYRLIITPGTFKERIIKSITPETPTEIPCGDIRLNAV

[16] = biological target: Sodium-dependent dopamine transporter (Mus musculus) (UniProt Q61327); experiment: (§2) Enhancing of [125I]RTI-55 binding to mouse DAT expressed in HEK293 cells preincubated for 10 mins followed by radioligand addition measured after 90 mins by micro beta scintillation counting analysis; assay type: cell-based
Sodium-dependent dopamine transporter (Mus musculus), sequence (Q61327 whole entry): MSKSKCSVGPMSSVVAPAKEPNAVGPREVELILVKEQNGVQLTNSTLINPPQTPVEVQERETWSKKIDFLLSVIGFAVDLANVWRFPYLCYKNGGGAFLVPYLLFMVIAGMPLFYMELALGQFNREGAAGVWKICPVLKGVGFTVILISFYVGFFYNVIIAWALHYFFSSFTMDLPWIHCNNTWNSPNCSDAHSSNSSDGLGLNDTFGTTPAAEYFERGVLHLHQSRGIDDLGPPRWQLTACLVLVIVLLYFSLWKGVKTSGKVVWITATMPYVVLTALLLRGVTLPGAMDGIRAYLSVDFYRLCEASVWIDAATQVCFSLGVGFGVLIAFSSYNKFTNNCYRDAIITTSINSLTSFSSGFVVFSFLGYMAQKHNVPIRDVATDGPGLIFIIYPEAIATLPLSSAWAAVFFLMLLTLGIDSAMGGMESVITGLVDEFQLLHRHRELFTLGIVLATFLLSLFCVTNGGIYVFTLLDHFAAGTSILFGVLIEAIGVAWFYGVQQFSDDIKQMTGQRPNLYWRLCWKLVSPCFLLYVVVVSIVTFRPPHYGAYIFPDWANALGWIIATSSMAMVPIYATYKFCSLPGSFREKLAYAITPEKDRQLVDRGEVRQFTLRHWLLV
How it was run: (§3)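 Membranes preincubated 10 min at room temperature with compound in Krebs-HEPES buffer pH 7.4, then [125I]23 at fixed 45-50 pM for 90 min in the dark, filtered. […] EC50 and % control binding; mean ± SEM.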

[17] = biological target: T7, Sodium-dependent dopamine transporter (Mus musculus, UniProt Q61327); experiment: as §2; assay type: cell-based; how it was run: as §3
T7 sequence (Q61327 whole entry): as above

[18] = biological target: Adenosine receptor A3 (Homo sapiens) (UniProt P0DMS8); experiment: Agonist activity at human A3AR assessed as inhibition of cAMP formation at 10 uM relative to adenosine-5'-Nethyluronamide
[19] = biological target: T7, Sodium-dependent dopamine transporter; experiment: Inhibition of mouse DAT expressed in HEK293 cells assessed as reduction in [3H]-DA uptake; assay type: cell-based

| inhibition [3] | Ki [7] [nM] | inhibition [8] [%] | Activity [10] | SMILES | IC50 [2] [nM] | Activity [4] | Activity [5] [%] | EC50 [5] [nM] | Activity [6] [%] | EC50 [6] [nM] | Activity [9] [%] | EC50 [9] [nM] | IC50 [11] [µM] | EC50 [12] [µM] | Activity [13] | EC50 [13] [µM] | Emax [16] [%] | EC50 [17] [nM] | IC50 [19] [nM] | other results |
| --- | --- | --- | --- | --- | --- | --- | --- | --- | --- | --- | --- | --- | --- | --- | --- | --- | --- | --- | --- | --- |
| inactive | – | 0 | 50% | CNc1nc(C#Cc2ccc(Cl)s2)nc2c1ncn2[C@H]1[C@H](O)[C@H](O)[C@]2(C(=O)O)C[C@H]12 | – | – | – | – | – | – | – | – | – | – | – | – | – | – | – | EC50 [14]: > 1000 nM |
| – | – | – | – | CNC(=O)[C@@]12C[C@@H]1[C@@H](n1cnc3c(NC)nc(C#Cc4ccc(F)c(F)c4)nc31)[C@H](O)[C@@H]2O | 92 | inactive | 371 | – | 438 | 128 | 690 | 70 | – | > 10 | inactive | > 10 | – | – | – | IC50 [15]: > 10 µM; Activity [12]: inactive |
| inactive | 24.4 | 32 | 196% | CNc1nc(C#Cc2ccc(Cl)s2)nc2c1ncn2[C@H]1[C@H](O)[C@H](O)[C@]2(C(=O)OCCC(C)C)C[C@H]12 | – | – | – | – | – | – | – | – | – | – | – | – | – | – | – | – |
| 36% | 42.9 | 30 | inactive | CNc1nc(C#Cc2ccc(Cl)s2)nc2c1ncn2[C@H]1[C@H](O)[C@H](O)[C@]2(C(=O)OC(C)C)C[C@H]12 | – | – | – | – | – | – | – | – | – | – | – | – | – | – | – | Ki [1]: 430 nM; EC50 [14]: > 1000 nM |
| inactive | 14.5 | 45 | 539% | CCOC(=O)[C@@]12C[C@@H]1[C@@H](n1cnc3c(NC)nc(C#Cc4ccc(Cl)s4)nc31)[C@H](O)[C@@H]2O | 107 | inactive | 365 | 490 | 455 | 267 | 434 | 34 | 3.98 | > 10 | inactive | > 10 | 1560 | 1070 | 1170 | – |

| SMILES | inhibition [3] | Ki [7] [nM] | inhibition [8] [%] | Activity [10] | IC50 [2] [nM] | Activity [4] | Activity [5] [%] | EC50 [5] [nM] | Activity [6] [%] | EC50 [6] [nM] | Activity [9] [%] | EC50 [9] [nM] | IC50 [11] [µM] | EC50 [12] [µM] | Activity [13] | EC50 [13] [µM] | Emax [16] [%] | EC50 [17] [nM] | IC50 [19] [nM] | other results |
| --- | --- | --- | --- | --- | --- | --- | --- | --- | --- | --- | --- | --- | --- | --- | --- | --- | --- | --- | --- | --- |
| CNc1nc(C#Cc2ccc(Br)s2)nc2c1ncn2[C@H]1[C@H](O)[C@H](O)[C@]2(C(=O)OC)C[C@H]12 | inactive | 8.56 | 57 | 370% | 246 | inactive | 293 | 400 | 520 | 308 | 374 | 53.5 | 3.56 | > 10 | inactive | > 10 | – | – | – | Ki [1]: 258 nM |
| CNC(=O)[C@@]12C[C@@H]1[C@@H](n1cnc3c(NC)nc(C#Cc4ccc(Cl)s4)cc31)[C@H](O)[C@@H]2O | inactive | – | 38 | 334% | 163 | inactive | 318 | 740 | 405 | 550 | 437 | 239 | 5.06 | – | inactive | – | 1000 | 2760 | 4300 | Efficacy [18]: 116% |
| CNc1nc(C#Cc2ccc(Cl)s2)nc2c1ncn2[C@H]1[C@H](O)[C@H](O)[C@]2(C(=O)OC)C[C@H]12 | inactive | 5.38 | 36 | 352% | 127 | inactive | 375 | 310 | 540 | 124 | 458 | 35 | 3.38 | – | inactive | – | 1440 | 810 | 940 | Efficacy [18]: 11.6% |
